In ChEMBL document CHEMBL4261553 (Medchemcomm, 2017):

Key:
[1] = biological target: T1, 5-hydroxytryptamine receptor 1A (Homo sapiens, UniProt P08908); experiment: Displacement of [3H]-8-OH-DPAT from human 5-HT1A receptor expressed in CHOK1 cell membranes after 60 mins by microbeta scintillation counting method
T1 sequence (P08908 whole entry): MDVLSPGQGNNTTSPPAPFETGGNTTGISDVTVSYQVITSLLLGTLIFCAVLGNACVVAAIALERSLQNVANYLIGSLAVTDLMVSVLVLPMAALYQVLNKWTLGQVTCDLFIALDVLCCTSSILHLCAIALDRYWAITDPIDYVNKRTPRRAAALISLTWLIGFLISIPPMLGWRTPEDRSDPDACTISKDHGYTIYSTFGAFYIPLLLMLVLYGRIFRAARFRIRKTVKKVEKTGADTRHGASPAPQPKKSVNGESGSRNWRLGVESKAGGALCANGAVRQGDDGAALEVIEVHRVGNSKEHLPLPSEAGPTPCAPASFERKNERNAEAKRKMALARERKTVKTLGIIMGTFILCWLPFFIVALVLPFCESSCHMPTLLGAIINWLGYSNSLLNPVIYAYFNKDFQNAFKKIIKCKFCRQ
Method in brief: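 Membranes from CHO-K1 cells stably expressing human receptor, 10 µg protein/well, in 50 mM Tris pH 7.4 with 10 mM MgSO4, 0.5 mM EDTA, 0.1% ascorbic acid. Compounds at 6 concentrations, 10^-10 to 10^-5 M final, in duplicate; 27 °C. GF/C filtration, cold Tris washes. Ki by one-site fit and Cheng–Prusoff.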

[2] = biological target: 5-hydroxytryptamine receptor 2A (Homo sapiens, UniProt P28223); experiment: Displacement of [3H]-ketanserin from human 5-HT2A receptor expressed in CHOK1 cell membranes after 60 mins by microbeta scintillation counting method; assay type: cell-based
5-hydroxytryptamine receptor 2A, sequence (P28223 whole entry): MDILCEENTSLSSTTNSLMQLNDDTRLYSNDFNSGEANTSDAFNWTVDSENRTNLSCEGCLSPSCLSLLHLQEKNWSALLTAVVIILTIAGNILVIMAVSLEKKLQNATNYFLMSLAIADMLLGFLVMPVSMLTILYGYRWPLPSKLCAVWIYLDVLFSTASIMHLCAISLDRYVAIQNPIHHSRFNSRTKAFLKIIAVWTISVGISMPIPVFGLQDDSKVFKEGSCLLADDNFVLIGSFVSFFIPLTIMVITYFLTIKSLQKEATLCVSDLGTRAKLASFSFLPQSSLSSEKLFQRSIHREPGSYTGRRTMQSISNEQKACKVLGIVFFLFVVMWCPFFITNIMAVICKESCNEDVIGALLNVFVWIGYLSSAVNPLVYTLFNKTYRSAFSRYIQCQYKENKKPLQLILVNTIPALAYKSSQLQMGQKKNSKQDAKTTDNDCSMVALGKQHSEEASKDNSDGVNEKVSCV

Row | SMILES | Ki [1] [nM] | Ki [2] [nM]
1 | CC(=O)c1c(C)cc2oc(=O)cc(C)c2c1OCCCCN1CCN(c2cnccn2)CC1 | 4.8 | 2500
2 | CC(=O)c1c(C)cc2oc(=O)cc(C)c2c1OCCCN1CCN(c2ccc([N+](=O)[O-])cc2)CC1 | 159 | 286
3 | CC(=O)c1c(C)cc2oc(=O)cc(C)c2c1OCCCN1CCN(c2ccccc2C#N)CC1 | 0.3 | 64
4 | Cc1cc(OCCCN2CCN(c3ccccc3F)CC2)c2c(C)cc(=O)oc2c1 | 3 | 55
5 | Cc1cc(OCCCCN2CCN(c3ccccc3F)CC2)c2c(C)cc(=O)oc2c1 | 1.7 | 120
6 | CC(=O)c1c(C)cc2oc(=O)cc(C)c2c1OCCCCN1CCOCC1 | 250 | 4460
7 | Cc1cc(OCCCCN2CCN(c3ccccc3C#N)CC2)c2c(C)cc(=O)oc2c1 | 1.5 | 112
8 | CC(=O)c1c(C)cc2oc(=O)cc(C)c2c1OCCCN1CCN(c2cnccn2)CC1 | 11 | 3000
9 | CC(=O)c1c(C)cc2oc(=O)cc(C)c2c1OCCCCN1CCN(c2cccc(Cl)c2Cl)CC1 | 250 | 2650
10 | Cc1cc(OCCCN2CCOCC2)c2c(C)cc(=O)oc2c1 | 1300 | > 10000
11 | Cc1cc(OCCCN2CCN(c3cccc(Cl)c3Cl)CC2)c2c(C)cc(=O)oc2c1 | 4 | 42
12 | Cc1cc(OCCCN2CCN(c3ccccc3C#N)CC2)c2c(C)cc(=O)oc2c1 | 3 | 200
13 | CC(=O)c1c(C)cc2oc(=O)cc(C)c2c1OCCCN1CCN(c2ccncc2)CC1 | 154 | > 10000
14 | Cc1cc(OCCCCN2CCN(c3cccc(Cl)c3Cl)CC2)c2c(C)cc(=O)oc2c1 | 8 | 167
15 | CC(=O)c1c(C)cc2oc(=O)cc(C)c2c1OCCCN1CCOCC1 | 850 | > 10000
16 | Cc1cc(OCCCN2CCN(c3cnccn3)CC2)c2c(C)cc(=O)oc2c1 | 186 | 4570
17 | Cc1cc(OCCCCN2CCN(c3ccc([N+](=O)[O-])cc3)CC2)c2c(C)cc(=O)oc2c1 | 809 | > 10000
18 | CC(=O)c1c(C)cc2oc(=O)cc(C)c2c1OCCCN1CCN(c2cccc(Cl)c2Cl)CC1 | 0.4 | 66

Row | SMILES | Ki [1] [nM] | Ki [2] [nM]
19 | Cc1cc(OCCCCN2CCN(c3ccncc3)CC2)c2c(C)cc(=O)oc2c1 | 389 | > 5000
20 | Cc1cc(OCCCCN2CCN(c3ccc(Cl)cc3)CC2)c2c(C)cc(=O)oc2c1 | 60 | 465
21 | CC(=O)c1c(C)cc2oc(=O)cc(C)c2c1OCCCCN1CCN(c2ccccc2F)CC1 | 0.7 | 9
22 | COc1cccc(N2CCN(CCCOc3cc(C)cc4oc(=O)cc(C)c34)CC2)c1 | 6 | 106
23 | Cc1cc(OCCCCN2CCN(c3cnccn3)CC2)c2c(C)cc(=O)oc2c1 | 6.7 | 2300
24 | CC(=O)c1c(C)cc2oc(=O)cc(C)c2c1OCCCCN1CCN(c2ccc(Cl)cc2)CC1 | 7 | 1.7
25 | Cc1cc(OCCCCN2CCOCC2)c2c(C)cc(=O)oc2c1 | 3500 | > 10000
26 | Cc1cc(OCCCN2CCN(c3ccc([N+](=O)[O-])cc3)CC2)c2c(C)cc(=O)oc2c1 | 1210 | > 10000
27 | COc1cccc(N2CCN(CCCOc3c(C(C)=O)c(C)cc4oc(=O)cc(C)c34)CC2)c1 | 0.4 | 48
28 | Cc1cc(OCCCN2CCN(c3ccc(Cl)cc3)CC2)c2c(C)cc(=O)oc2c1 | 161 | 70
29 | COc1cccc(N2CCN(CCCCOc3cc(C)cc4oc(=O)cc(C)c34)CC2)c1 | 1 | 184
30 | CC(=O)c1c(C)cc2oc(=O)cc(C)c2c1OCCCCN1CCN(c2ccncc2)CC1 | 308 | 1590
31 | Cc1cc(OCCCN2CCN(c3ccncc3)CC2)c2c(C)cc(=O)oc2c1 | 450 | > 5000
32 | CC(=O)c1c(C)cc2oc(=O)cc(C)c2c1OCCCN1CCN(c2ccc(Cl)cc2)CC1 | 1.2 | 4
33 | COc1cccc(N2CCN(CCCCOc3c(C(C)=O)c(C)cc4oc(=O)cc(C)c34)CC2)c1 | 15 | 520
34 | CC(=O)c1c(C)cc2oc(=O)cc(C)c2c1OCCCN1CCN(c2ccccc2F)CC1 | 0.3 | 28
35 | CC(=O)c1c(C)cc2oc(=O)cc(C)c2c1OCCCCN1CCN(c2ccc([N+](=O)[O-])cc2)CC1 | 33 | 46
